# ChEMBL document CHEMBL5705905, “Pharmacological targeting of kinases MST1 and MST2 augments tissue repair and regeneration” (Sci Transl Med, 2016)
# The source made the active and inactive calls. No cut-off for these calls is given here.
# Experiments:
# [1] = molecular target: G protein-coupled receptor kinase 3 (Homo sapiens) (UniProt P35626); test: Inhibition of GRK3 (unknown origin) assessed as remaining activity at 1 uM by Kinome scan method relative to control
# [2] = tested on: Epidermal growth factor receptor (Homo sapiens), P00533 [G719S]; test: Inhibition of EGFR G719S mutant (unknown origin) assessed as remaining activity at 1 uM by Kinome scan method relative to control
# [3] = molecular target: Cyclin-dependent kinase-like 3 (Homo sapiens) (UniProt Q8IVW4); test: Inhibition of CDKL3 (unknown origin) assessed as remaining activity at 1 uM by Kinome scan method relative to control
# Procedure, shortened: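 Active-site-dependent competition-binding profiling (KINOMEscan) at 1 μM against a 468-kinase panel; compound supplied from a 10 mM DMSO stock. Read-out is ctrl% = (test signal − positive control signal)/(negative control signal − positive control signal) × 100. DMSO is the negative control (100%) and a control compound the positive control (0%). Lower ctrl% means tighter binding.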
# [4] = molecular target: Serine/threonine-protein kinase haspin (Homo sapiens) (UniProt Q8TF76); test: Inhibition of HASPIN (unknown origin) assessed as remaining activity at 1 uM by Kinome scan method relative to control
# [5] = Inhibition of phosphorylated ABL1 T315I mutant (unknown origin) in presence of ATP by enzymatic assay; parameters: species or system Homo sapiens
# [6] = molecular target: Ribosomal protein S6 kinase alpha-2 (Homo sapiens) (UniProt Q15349); test: Inhibition of C-terminal kinase domain RSK3 (unknown origin) assessed as remaining activity at 1 uM by Kinome scan method relative to control
# Ribosomal protein S6 kinase alpha-2 (Homo sapiens), sequence (Q15349 whole entry, the tested form may be a part): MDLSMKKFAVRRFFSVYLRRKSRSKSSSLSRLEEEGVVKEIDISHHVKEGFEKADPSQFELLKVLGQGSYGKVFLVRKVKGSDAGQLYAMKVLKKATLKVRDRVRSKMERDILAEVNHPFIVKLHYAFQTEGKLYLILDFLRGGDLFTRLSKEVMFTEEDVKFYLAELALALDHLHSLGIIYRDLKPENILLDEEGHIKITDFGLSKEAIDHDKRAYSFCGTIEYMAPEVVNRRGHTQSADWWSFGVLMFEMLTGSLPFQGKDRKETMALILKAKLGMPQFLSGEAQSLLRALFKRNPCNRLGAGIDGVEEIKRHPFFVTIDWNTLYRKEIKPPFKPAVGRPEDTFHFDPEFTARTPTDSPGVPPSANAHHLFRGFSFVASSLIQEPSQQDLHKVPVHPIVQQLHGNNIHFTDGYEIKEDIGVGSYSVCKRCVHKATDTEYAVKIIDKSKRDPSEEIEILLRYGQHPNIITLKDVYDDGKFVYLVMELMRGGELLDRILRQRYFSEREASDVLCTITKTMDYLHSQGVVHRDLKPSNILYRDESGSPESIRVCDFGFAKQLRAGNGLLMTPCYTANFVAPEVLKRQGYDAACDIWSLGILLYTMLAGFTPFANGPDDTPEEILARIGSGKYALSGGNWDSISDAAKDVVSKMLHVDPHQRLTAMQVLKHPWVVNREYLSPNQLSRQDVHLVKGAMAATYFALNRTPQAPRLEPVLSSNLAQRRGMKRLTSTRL
# Procedure, shortened: (§1)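 Active-site-dependent competition-binding (KINOMEscan) panel of 468 kinases, test compound at 1 μM (from a 10 mM DMSO stock). Read-out is ctrl% = (test signal − positive control signal)/(negative control signal − positive control signal) × 100. DMSO is the negative control (100%) and a control compound is the positive control (0%). Lower ctrl% means tighter binding.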
# Mus musculus = test: Protection against APAP induced liver injury in mouse assessed as decrease in ALT level at 1 mg/kg, ip administered at 2.5 hrs; format: functional, organism-based; conditions: Serum
# [7] = molecular target: Homeodomain-interacting protein kinase 2 (Homo sapiens) (UniProt Q9H2X6); test: Inhibition of HIPK2 (unknown origin) assessed as remaining activity at 1 uM by Kinome scan method relative to control
# Homeodomain-interacting protein kinase 2 (Homo sapiens), sequence (Q9H2X6 whole entry, looked up): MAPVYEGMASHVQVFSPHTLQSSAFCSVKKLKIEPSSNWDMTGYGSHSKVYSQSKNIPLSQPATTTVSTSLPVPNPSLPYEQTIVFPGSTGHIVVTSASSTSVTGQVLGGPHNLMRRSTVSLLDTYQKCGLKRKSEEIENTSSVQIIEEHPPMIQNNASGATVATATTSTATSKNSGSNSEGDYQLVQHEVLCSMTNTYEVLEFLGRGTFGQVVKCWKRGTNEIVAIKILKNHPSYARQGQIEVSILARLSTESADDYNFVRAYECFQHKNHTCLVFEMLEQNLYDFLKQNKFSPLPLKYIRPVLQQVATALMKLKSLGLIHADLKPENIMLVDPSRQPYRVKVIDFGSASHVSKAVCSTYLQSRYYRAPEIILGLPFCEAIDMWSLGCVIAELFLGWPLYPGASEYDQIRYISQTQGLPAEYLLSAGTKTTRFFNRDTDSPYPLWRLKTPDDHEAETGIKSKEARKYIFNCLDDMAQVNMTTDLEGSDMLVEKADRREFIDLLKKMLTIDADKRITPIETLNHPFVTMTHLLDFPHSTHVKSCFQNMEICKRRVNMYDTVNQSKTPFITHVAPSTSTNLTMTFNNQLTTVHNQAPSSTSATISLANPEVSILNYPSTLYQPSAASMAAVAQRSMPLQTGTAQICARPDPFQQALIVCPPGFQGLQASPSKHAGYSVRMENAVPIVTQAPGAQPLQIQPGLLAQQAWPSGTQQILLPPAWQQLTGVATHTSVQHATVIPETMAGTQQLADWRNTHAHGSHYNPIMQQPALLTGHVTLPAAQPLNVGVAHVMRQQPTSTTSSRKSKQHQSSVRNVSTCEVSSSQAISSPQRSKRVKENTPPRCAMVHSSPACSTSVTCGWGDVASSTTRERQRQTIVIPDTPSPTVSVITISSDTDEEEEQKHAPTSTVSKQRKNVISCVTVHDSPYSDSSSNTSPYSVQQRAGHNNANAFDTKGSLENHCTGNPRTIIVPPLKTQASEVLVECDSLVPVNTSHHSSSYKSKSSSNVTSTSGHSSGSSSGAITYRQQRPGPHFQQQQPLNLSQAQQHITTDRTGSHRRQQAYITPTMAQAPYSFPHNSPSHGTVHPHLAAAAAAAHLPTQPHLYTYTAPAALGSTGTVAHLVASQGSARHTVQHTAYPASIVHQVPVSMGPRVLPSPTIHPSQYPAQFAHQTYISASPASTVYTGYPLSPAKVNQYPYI
# [8] = tested on: Leucine-rich repeat serine/threonine-protein kinase 2 (Homo sapiens), Q5S007 [G2019S]; test: Inhibition of LRRK2 G2019S mutant (unknown origin) assessed as remaining activity at 1 uM by Kinome scan method relative to control
# [9] = tested on: Epidermal growth factor receptor (Homo sapiens), P00533 [L861Q]; test: Inhibition of EGFR L861Q mutant (unknown origin) assessed as remaining activity at 1 uM by Kinome scan method relative to control
# [10] = molecular target: RAC-alpha serine/threonine-protein kinase (Homo sapiens) (UniProt P31749); test: Inhibition of AKT1 (unknown origin) assessed as remaining activity at 1 uM by Kinome scan method relative to control; procedure, shortened: as §1
# RAC-alpha serine/threonine-protein kinase (Homo sapiens), sequence (P31749 whole entry): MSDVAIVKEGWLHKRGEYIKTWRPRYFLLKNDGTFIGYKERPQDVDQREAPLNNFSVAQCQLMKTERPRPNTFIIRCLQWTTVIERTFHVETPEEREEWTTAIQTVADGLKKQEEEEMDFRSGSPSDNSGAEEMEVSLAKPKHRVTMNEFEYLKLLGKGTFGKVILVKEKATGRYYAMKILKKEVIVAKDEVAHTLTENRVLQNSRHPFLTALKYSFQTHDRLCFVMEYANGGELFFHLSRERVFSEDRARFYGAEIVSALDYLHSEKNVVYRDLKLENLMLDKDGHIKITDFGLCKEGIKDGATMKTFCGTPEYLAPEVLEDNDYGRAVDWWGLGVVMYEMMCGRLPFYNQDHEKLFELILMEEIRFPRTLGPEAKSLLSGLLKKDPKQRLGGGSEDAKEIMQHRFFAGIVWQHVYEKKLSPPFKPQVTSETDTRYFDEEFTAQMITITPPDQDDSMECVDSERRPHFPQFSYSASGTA
# [11] = molecular target: Serine/threonine-protein kinase Nek11 (Homo sapiens) (UniProt Q8NG66); test: Inhibition of NEK11 (unknown origin) assessed as remaining activity at 1 uM by Kinome scan method relative to control
# [12] = molecular target: Ribosomal protein S6 kinase alpha-6 (Homo sapiens) (UniProt Q9UK32); test: Inhibition of N-terminal kinase domain RSK4 (unknown origin) assessed as remaining activity at 1 uM by Kinome scan method relative to control
# Ribosomal protein S6 kinase alpha-6 (Homo sapiens), sequence (Q9UK32 whole entry, the tested form may be a part): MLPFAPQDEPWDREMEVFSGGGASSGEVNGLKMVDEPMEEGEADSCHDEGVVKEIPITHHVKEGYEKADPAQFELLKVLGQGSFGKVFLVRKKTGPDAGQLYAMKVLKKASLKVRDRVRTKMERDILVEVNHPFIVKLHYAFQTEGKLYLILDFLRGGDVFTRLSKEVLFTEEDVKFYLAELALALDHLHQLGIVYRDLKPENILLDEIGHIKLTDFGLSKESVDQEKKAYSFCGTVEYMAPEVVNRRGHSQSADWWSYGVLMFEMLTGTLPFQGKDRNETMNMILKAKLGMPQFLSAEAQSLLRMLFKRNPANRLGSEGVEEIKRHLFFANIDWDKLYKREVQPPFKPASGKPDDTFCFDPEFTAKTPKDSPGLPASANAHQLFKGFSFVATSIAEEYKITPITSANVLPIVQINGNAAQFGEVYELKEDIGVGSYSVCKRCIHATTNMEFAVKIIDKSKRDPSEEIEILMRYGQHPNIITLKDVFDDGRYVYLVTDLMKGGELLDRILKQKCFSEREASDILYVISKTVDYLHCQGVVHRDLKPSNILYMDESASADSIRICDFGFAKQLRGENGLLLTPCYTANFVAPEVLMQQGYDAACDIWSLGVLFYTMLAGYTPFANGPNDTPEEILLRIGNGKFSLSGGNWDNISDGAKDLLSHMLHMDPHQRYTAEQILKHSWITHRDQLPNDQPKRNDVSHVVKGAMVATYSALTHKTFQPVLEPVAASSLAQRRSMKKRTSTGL
# [13] = molecular target: LIM domain kinase 2 (Homo sapiens) (UniProt P53671); test: Inhibition of LIMK2 (unknown origin) assessed as remaining activity at 1 uM by Kinome scan method relative to control
# HepG2 = test: Induction of apoptosis in human HepG2 cells assessed as early apoptosis cells at 3 uM by annexinV staining (Rvb =4.16 %); format: functional
# [14] = molecular target: T1, Serine/threonine-protein kinase 3 (Homo sapiens, UniProt Q13188); test: Inhibition of recombinant His-tagged full-length MST2 (unknown origin) expressing in Escherichia coli assessed as MOB1a phosphorylation level incubated for 30 min in the presence of 30 uM ATP by immunoblot analysis
# T1 sequence (Q13188 whole entry): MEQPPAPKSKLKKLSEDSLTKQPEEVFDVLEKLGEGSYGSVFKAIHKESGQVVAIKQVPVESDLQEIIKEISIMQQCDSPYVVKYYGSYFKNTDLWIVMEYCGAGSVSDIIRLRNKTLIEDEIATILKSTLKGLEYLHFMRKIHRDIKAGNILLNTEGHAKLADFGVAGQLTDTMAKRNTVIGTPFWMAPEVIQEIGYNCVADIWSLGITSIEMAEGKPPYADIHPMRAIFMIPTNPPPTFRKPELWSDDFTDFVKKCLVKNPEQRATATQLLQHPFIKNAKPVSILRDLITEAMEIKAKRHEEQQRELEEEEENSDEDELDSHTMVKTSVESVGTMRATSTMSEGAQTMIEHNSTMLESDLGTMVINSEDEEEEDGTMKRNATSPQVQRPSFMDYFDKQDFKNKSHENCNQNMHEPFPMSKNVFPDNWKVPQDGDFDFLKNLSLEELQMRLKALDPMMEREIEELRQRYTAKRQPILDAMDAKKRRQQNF
# [15] = molecular target: Serine/threonine-protein kinase/endoribonuclease IRE1 (Homo sapiens) (UniProt O75460); test: Inhibition of ERN1 (unknown origin) assessed as remaining activity at 1 uM by Kinome scan method relative to control
# [16] = tested on: Phosphatidylinositol 4,5-bisphosphate 3-kinase catalytic subunit alpha isoform (Homo sapiens), P42336 [I800L]; test: Inhibition of PIK3CA I800L mutant (unknown origin) assessed as remaining activity at 1 uM by Kinome scan method relative to control
# [17] = molecular target: Fibroblast growth factor receptor 3 (Homo sapiens) (UniProt P22607); test: Inhibition of FGFR3 (unknown origin) assessed as remaining activity at 1 uM by Kinome scan method relative to control
# [18] = molecular target: Ephrin type-B receptor 3 (Homo sapiens) (UniProt P54753); test: Inhibition of EPHB3 (unknown origin) assessed as remaining activity at 1 uM by Kinome scan method relative to control
# Ephrin type-B receptor 3 (Homo sapiens), sequence (P54753 whole entry): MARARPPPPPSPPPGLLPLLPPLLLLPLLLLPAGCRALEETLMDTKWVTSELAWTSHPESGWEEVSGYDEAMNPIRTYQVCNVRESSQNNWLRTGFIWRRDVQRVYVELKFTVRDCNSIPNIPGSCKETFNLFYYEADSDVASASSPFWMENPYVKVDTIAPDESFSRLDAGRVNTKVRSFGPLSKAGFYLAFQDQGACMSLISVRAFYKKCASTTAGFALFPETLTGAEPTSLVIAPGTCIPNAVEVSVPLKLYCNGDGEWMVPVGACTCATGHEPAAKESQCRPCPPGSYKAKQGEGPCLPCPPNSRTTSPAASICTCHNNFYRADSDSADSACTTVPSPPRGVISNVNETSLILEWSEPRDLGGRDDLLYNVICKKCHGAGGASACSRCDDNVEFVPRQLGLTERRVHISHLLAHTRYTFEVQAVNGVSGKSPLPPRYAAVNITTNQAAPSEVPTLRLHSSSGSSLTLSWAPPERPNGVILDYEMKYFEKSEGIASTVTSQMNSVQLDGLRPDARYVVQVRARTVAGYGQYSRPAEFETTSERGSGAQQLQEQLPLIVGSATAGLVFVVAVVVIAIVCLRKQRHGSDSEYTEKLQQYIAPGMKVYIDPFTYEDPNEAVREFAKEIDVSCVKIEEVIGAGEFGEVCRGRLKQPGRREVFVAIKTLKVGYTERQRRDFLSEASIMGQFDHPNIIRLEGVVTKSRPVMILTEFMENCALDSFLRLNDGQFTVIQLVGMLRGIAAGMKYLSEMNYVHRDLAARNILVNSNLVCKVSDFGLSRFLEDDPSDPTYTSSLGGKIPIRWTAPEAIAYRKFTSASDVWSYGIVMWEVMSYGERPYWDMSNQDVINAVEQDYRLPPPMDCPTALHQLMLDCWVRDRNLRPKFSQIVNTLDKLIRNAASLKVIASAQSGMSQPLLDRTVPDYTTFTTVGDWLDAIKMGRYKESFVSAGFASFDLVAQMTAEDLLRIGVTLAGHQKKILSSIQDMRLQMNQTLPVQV
# [19] = molecular target: Serine/threonine-protein kinase OSR1 (Homo sapiens) (UniProt O95747); test: Inhibition of OSR1 (unknown origin) assessed as remaining activity at 1 uM by Kinome scan method relative to control
# [20] = Half life in male Sprague-Dawley rat at 5 mg/kg, iv measured for 24 hrs by LC-MS/MS analysis; format: ADME, organism-based; conditions: in vivo
# Procedure, shortened: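 Sprague-Dawley rats, single intravenous or oral dose. Parameters (half-life, AUC, bioavailability) reported in a supplementary table.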
# [21] = molecular target: Ribosomal protein S6 kinase alpha-1 (Homo sapiens) (UniProt Q15418); test: Inhibition of C-terminal kinase domain RSK1 (unknown origin) assessed as remaining activity at 1 uM by Kinome scan method relative to control; procedure, shortened: as §1
# [22] = molecular target: Activin receptor type-1B (Homo sapiens) (UniProt P36896); test: Inhibition of ACVR1B (unknown origin) assessed as remaining activity at 1 uM by Kinome scan method relative to control; procedure, shortened: as §1
# Activin receptor type-1B (Homo sapiens), sequence (P36896 whole entry): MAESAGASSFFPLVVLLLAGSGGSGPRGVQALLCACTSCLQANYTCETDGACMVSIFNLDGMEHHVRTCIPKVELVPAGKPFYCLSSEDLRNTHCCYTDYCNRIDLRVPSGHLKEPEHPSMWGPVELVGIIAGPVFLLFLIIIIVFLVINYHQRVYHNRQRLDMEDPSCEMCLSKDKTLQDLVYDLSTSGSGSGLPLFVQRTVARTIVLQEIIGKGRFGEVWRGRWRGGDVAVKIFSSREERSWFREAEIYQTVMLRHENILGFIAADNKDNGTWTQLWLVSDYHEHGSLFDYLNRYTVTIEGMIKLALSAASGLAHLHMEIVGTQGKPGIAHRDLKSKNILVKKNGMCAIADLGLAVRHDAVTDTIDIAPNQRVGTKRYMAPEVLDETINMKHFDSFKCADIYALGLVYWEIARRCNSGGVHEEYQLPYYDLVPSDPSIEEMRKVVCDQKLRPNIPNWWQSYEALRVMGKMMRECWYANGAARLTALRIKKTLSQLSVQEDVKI
smiles,measurement,setting,value
CN1C(=O)c2sccc2N(C)c2nc(Nc3ccc(S(N)(=O)=O)cc3)ncc21,Activity,[1],87%
same,Activity,[2],78%
same,Activity,[3],91%
same,Activity,[4],96%
same,IC50,[5],16.6 nM
same,Activity,[6],92%
same,Activity,Mus musculus,Active
same,Activity,[7],96%
same,Activity,[8],28%
same,Activity,[9],64%
same,Activity,[10],100%
same,Activity,[11],100%
same,Activity,[12],66%
same,Activity,[13],100%
same,Activity,HepG2,4.04%
same,IC50,[14],177 nM
same,Activity,[15],65%
same,Activity,[16],23%
same,Activity,[17],98%
same,Activity,[18],95%
same,Activity,[19],81%
same,half-life,[20],1.24 h
same,Activity,[21],100%
same,Activity,[22],76%
